High-throughput results deposited in PubChem by several laboratories.
Sampled rows, rich in hits. Any-hit rate of the full collection: about 2.4%.
NTR1 ag – agonists of human neurotensin receptor NTR1. NTR1-U2OS beta-arrestin-GFP spot imaging, agonist mode. 330,000 tested, 0.17% active. activation, % at 20 µM;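 active = activation at or above 40% of the spot to cytoplasm intensity ratio, with at least 20 cells analyzed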;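 note: 0% = DMSO without peptide and 100% = 100 nM NTR1 peptide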
Target sequence (P30989 whole entry, looked up): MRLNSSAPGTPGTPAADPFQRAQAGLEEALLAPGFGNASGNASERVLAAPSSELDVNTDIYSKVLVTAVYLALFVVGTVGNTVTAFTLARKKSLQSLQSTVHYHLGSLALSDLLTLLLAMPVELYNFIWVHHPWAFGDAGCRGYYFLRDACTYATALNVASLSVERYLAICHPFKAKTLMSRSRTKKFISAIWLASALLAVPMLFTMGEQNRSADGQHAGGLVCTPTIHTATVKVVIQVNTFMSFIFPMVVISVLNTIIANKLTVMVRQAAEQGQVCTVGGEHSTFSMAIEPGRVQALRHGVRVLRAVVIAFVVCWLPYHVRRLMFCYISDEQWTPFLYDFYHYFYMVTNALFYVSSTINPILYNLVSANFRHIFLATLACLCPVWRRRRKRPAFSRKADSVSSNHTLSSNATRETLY
MC4R antag cAMP – blocks human MC4R cAMP signaling. P32245. MC4R-expressing cells, MTII-stimulated cAMP, LANCE TR-FRET. inhibition, % at 6.5 µM. 360,000 tested, 0.48% active. AID 540295;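 active = inhibition above its plate's cutoff, the mean of tested wells on that plate plus 3 SD, cut at about 29% in these data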;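 note: 0% = Melanotan II alone and 100% = Melanotan II plus saturating MCL0020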
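System: U2OS-MC4R stable cell line; Technique: Eu-cAMP/anti-cAMP TR-FRET, emission 671 nm; Repeats: single well per compound; Also added: Melanotan II; Dosing: one concentration, 6.5 µM nominal; Schedule: 30-min compound, 1-h challenge, 1-h detection, room temperature.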
TAG inh – reduces triacylglycerol accumulation in H9c2 cells. Nile Red lipid (TAG) fluorescence; cells loaded with 200 µM oleic acid. 230,000 tested, 0.66% active. inhibition, % at 12.5 µM. AID 651582;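 active = pattern-corrected inhibition of lipid staining of at least 50% with the nuclear-stain viability signal not falling by more than 50%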;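 note: 0% = DMSO wells and 100% = triacsin C control wells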
aDG glyco act – alpha-DG glycosylation activation; 360,000 tested, 0.22% active; AID 624168; Pro5-aDG cells, alpha-DG glycosylation AlphaScreen (IIH6); 0% Pro5, 100% B10-LARGE cell signal; activation, % at 10 µM;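 active = activation of at least 8% versus controls, or a plate z-score of at least 8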;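 note: Pro5 are CHO cells carrying HIG-tagged alpha-DG that lacks glycosylation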
Tb MetRS inh – Trypanosoma brucei MetRS inhibition | 360,000 tested, 0.4% active | inhibition, % at 11.9 µM | purified T. brucei MetRS, ATP depletion, Kinase-Glo luminescence;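 active = inhibition above a per-plate cutoff of the control wells' mean inhibition plus 3 SD, cut at about 5.5% in these data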;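 note: 0% = DMSO wells median and 100% = median of wells with control inhibitor compound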
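assay system = parasite MetRS enzyme | timing = 15 min preincubation, 2 h reaction, all 25 °C | evaluation = percent inhibition relative to median high and low control wells | medium = HEPES buffer containing pyrophosphatase, BSA, spermine, DTT | compound = single dose, 11.9 µM final nominal, 0.9% final DMSO | detection = Kinase-Glo luminescence, ATP depletion format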
MC4R ag barr – agonists of human melanocortin 4 receptor (MC4R) beta-arrestin; activation, % at 8.9 µM; U2OS MC4R beta-arrestin complementation, luminescence; percent of melanotan II response, DMSO zero; 360,000 tested, 0.98% active; AID 540308;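 active = activation above a per-plate cutoff, the mean activation of sample wells on that plate plus 3 SD, cut at about 8% in these data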
MC4R barr conf – human MC4R beta-arrestin agonism confirmation; U2OS MC4R beta-arrestin recruitment, luminescence; scaled DMSO 0%, Melanotan II 100%; activation, % at 8.9 µM; shares compounds with MC4R ag barr; 2,400 tested, 31% active;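 active = mean activation across replicates above the hit cutoff set in the earlier primary screen, cut at about 8% in these data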
MOR-DOR barr ag – OPRM1-OPRD1 heterodimer agonism counter-screen; shares compounds with MC4R ag barr; U2OS PathHunter beta-arrestin, beta-gal luminescence; percent of deltorphin B response, DMSO zero; activation, % at 9.2 µM; 2,400 tested, 5.8% active;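 active = mean activation across replicates exceeds the hit threshold derived in the earlier primary screen, cut at about 18% in these data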;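 note: 100% = deltorphin B at 0.9 µM final and 0% = DMSO alone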
aDG conf – confirmation of alpha dystroglycan glycosylation activators | AID 651671 | activation, % at 10 µM (by protocol) | Pro5-aDG cells, alpha-DG glycosylation, IIH6 AlphaLISA; scaled to LARGE-overexpressing B10 cells as 100% | shares compounds with aDG glyco act | 600 tested, 17% active;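 active = activation of at least 7% in one or more replicates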;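 note: cells exposed to compound for two days before detection; 0% = DMSO-treated Pro5 cells and 100% = DMSO-treated B10-LARGE cells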
TbMetRS confirm – confirmation of Trypanosoma brucei MetRS inhibitors; shares compounds with Tb MetRS inh; T. brucei MetRS enzyme, luminescence (ATP depletion); inhibition, % at 11.9 µM; 1,400 tested, 93% active; in the data active = inhibition above about 7%
Jurkat tox – counter-screen for T. brucei MetRS inhibitors: Jurkat cell cytotoxicity. shares compounds with Tb MetRS inh. Jurkat cells viability, ATP luminescence. inhibition, % at 8.3 µM. 1,400 tested, 12% active; in the data active = inhibition above about 15%;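 note: 0% = vehicle and 100% = reference inhibitor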
TbMetRS FP orth – orthogonal test for Trypanosoma brucei MetRS inhibitors | shares compounds with Tb MetRS inh | 1,400 tested, 44% active | inhibition, % at 11.9 µM | purified T. brucei MetRS, fluorescence polarization; in the data active = inhibition above about 17%;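 note: 0% = vehicle wells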
H9c2 TAG conf – triacylglycerol accumulation inhibition, confirmation; shares compounds with TAG inh; H9c2 lipid accumulation, Nile Red fluorescence; cells loaded with 200 µM oleic acid; inhibition, % at 12.5 µM; 990 tested, 71% active; AID 651629;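 active = mean inhibition across replicates of 40% or more; inactive = mean inhibition below 40%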;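 note: plate controls were DMSO only wells for no effect and Triacsin C treated wells for full effect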
The depositor's hits bear a star; · = no result given.

SMILES	NTR1 ag	MC4R antag cAMP	TAG inh	aDG glyco act	Tb MetRS inh	MC4R ag barr	MC4R barr conf	MOR-DOR barr ag	others
COc1ccc(S(=O)(=O)Nc2cccc3ccc(O)cc23)cc1	0	-12	-7	0	-1	0	·	·
COc1ccccc1CC(=O)Nc1ccc(-c2noc(COc3ccc(Cl)c(C)c3)n2)cc1	7	9	·	0	0	10*	1	7
CCOC(=O)C(c1nc2ccccc2[nH]1)n1c(-c2ccccn2)nc2ccccc21 (configuration not stated)	·	·	·	0	0	·	·	·
COc1ccc2[nH]c3c(c2c1)CCN1C(=O)C(CC(=O)NCC24CC5CC(CC(C5)C2)C4)C[C@H](C(=O)N2CCOCC2)[C@@]31C (some centres not stated)	0	13	18	0	0	-1	·	·
CCCc1c(C(=O)NNc2ccc(C)cc2)cnn1-c1ccccc1	1	-1	-19	0	-1	-2	·	·
COc1ccc(CNCCc2ccc(Cl)cc2)cc1OCc1ccccc1	12	-3	-18	2.7*	0	16*	24*	11
CCCCNC(=O)C(NC(=O)c1ccc2ccccc2c1)C(=O)c1ccccc1 (configuration not stated)	·	·	·	0	0	·	·	·
CC(C)C[C@H]1CNC(=S)N1C[C@H]1CCCN1C[C@H](Cc1ccc(O)cc1)N1C[C@H](CC(C)C)N(CCc2ccccc2)C1=S	·	·	·	0	-1	·	·	·
CCC(C)Sc1nc2c(cnn2-c2ccccc2)c(=O)[nH]1 (configuration not stated)	7	7	15	7.7*	-1	11*	3	2	aDG conf=0
O=C(c1ccccc1OC(F)F)N1CCN(S(=O)(=O)c2ccc3c(c2)OCCCO3)CC1	0	0	-17	14*	1	3	·	·	aDG conf=0
CC1(C(=O)NS(=O)(=O)c2cccc(C#N)c2)CCN1C(=O)CC1CCCC1 (configuration not stated)	·	2	-3	0	0	1	·	·
COC(=O)c1c(NC(=O)CC2SC(N)=NC2=O)sc2c1CCC(C(C)(C)C)C2 (configuration not stated)	18	-1	·	0	-1	10*	17*	2
c1ccc(Oc2nc(N3CCOCC3)nc(N3CCOCC3)n2)cc1	0	12	·	0	0	1	·	·
O=C(COC(=O)c1cccc(Br)c1)NCCNC(=O)COC(=O)c1cccc(Br)c1	1	4	4	7.4*	0	0	·	·	aDG conf=0
OC1(c2cccc(C(F)(F)F)c2)CCN(c2ncnc3c2[nH]c2ccc(F)cc23)CC1	·	21	·	3.7*	12*	9.8*	1	6	TbMetRS confirm=24*;Jurkat tox=34*;TbMetRS FP orth=13
Cc1cccc2sc(N(CCCN(C)C)C(=O)c3ccc(Cl)s3)nc12	5	0	-2	0	-1	11*	4	6
COc1ccc(CNC(=O)Nc2nc(C(N)Cc3ccc(C(F)(F)F)cc3)cs2)cc1 (configuration not stated)	·	-7	61*	0	0	16*	17*	12	H9c2 TAG conf=35
NC(Cc1ccc(Cl)cc1)c1csc(NC(=O)NCCc2ccccc2)n1 (configuration not stated)	·	1	74*	0	0	13*	27*	21*	H9c2 TAG conf=42*
CCc1c(-c2ccc(OC)cc2)ncn1Cc1cccc(-c2ccccc2)c1	·	·	·	1	-1	·	·	·
N#C/C(=C\c1ccc(-c2nc3ccccc3s2)o1)C(N)=O	0	-28	-14	0	0	21*	3	7
O=C(CC(=O)Nc1ccc(Cl)cc1Cl)Nc1ccc(Cl)cc1Cl	-1	6	·	0	-1	11*	3	3
Cc1cc2nc(C(C)(C)C)c(Cc3cccc(F)c3)n2c(C)c1Br	·	·	·	0	0	·	·	·
O=C1N/C(=C/c2cccn2-c2ccc(F)cc2)C(=O)N1Cc1ccccc1F	5	-5	·	0	-1	8	·	·
CC(C)C[C@@H]1O[C@H](CCc2ccccc2)Cc2[nH]c(=S)[nH]c(=O)c21	·	·	·	0	-1	·	·	·
O=C(Nc1nc2ccccc2[nH]1)C12CC3CC(CC(C3)C1)C2	2	8	12	0	-1	-2	·	·
SMILES	NTR1 ag	MC4R antag cAMP	TAG inh	aDG glyco act	Tb MetRS inh	MC4R ag barr	MC4R barr conf	MOR-DOR barr ag	others
O=C(Nc1nnc(COc2ccccc2F)s1)Nc1ccccc1F	5	16	-10	0	15*	12*	6	10	TbMetRS confirm=25*;Jurkat tox=4;TbMetRS FP orth=12
COc1ccc(C2/C(=C(/O)c3ccc(C)cc3)C(=O)C(=O)N2c2ccccn2)cc1OC (configuration not stated)	1	17	-4	0	1	0	·	·
CN1C(=O)c2cccc(NCCCCCCN3C(=O)c4ccccc4C3=O)c2C1=O	4	11	·	4.5*	0	-1	·	·	aDG conf=-1
CCc1nc2ccc(C(=O)Nc3cccc(NS(C)(=O)=O)c3)cn2c1N(C)Cc1nccn1C	·	0	6	0	0	-2	·	·
COc1ccc(NC(=O)CC(c2ccc(F)cc2)c2ccc(OC(C)C)cc2)cc1 (configuration not stated)	3	9	·	2	-1	15*	7	3
O=C(NCCS(=O)(=O)NCC1CCCO1)c1ccccc1 (configuration not stated)	0	5	7	5.2*	-1	4	·	·	aDG conf=3
